Assay results reported in ChEMBL document CHEMBL4049428, “Exploring Derivatives of Quinazoline Alkaloid l-Vasicine as Cap Groups in the Design and Biological Mechanistic Evaluation of Novel Antitumor Histone Deacetylase Inhibitors” (J Med Chem, 2017).
Calls of active or inactive are those of the source. The rule behind the calls is not given here.

Assays:
[1] = tested on: HL-60; assay: Induction of mitochondrial membrane potential loss in human HL60 cells assessed as intact mitochondrial membrane potential at 0.125 uM measured after 48 hrs by Rh123 dye-based flow cytometric analysis (reference value: 91.3%); type: functional
Summary of the method: (§1)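 Cells seeded in 6-well plates 2-4 h, then 48 h with compound; Rh-123 1 µM added for the final half hour; cells centrifuged, washed twice in PBS, resuspended in PBS, and Ψm loss quantified by flow cytometry as percentage of cells.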

[2] = tested on: HL-60; assay: Induction of autophagy in human HL60 cells assessed as intracellular LC-3B distribution at 10 uM after 48 hrs by DAPI dye-based immunofluorescent microscopic analysis; type: functional, cell-based
Summary of the method: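 After 48 h treatment (SAHA 1.0 µM control), cells put on poly-lysine coverslips, fixed 15 min in 4% paraformaldehyde, permeabilised with 0.1% Triton X-100, blocked in 10% BSA; anti-LC-3B 1:100 for 1 h, Alexa Fluor 488 secondary 1:500 for 1 h, DAPI 1 µg/ml counterstain; imaged with 60X oil objective.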

[3] = species: Homo sapiens; assay: Inhibition of HDAC in human MOLT4 cells assessed as increase in acetylated H4K5 levels after 48 hrs by Western blot analysis; type: cell-based
Summary of the method: (§2)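 Cells seeded 2-4 h, treated 48 h with graded compound concentrations (SAHA control); histones acid-extracted (HEPES pH 9 buffer, 0.2 N HCl, 1 h on ice), Bradford-normalised, resolved on 18% SDS gels, blotted to PVDF, probed for acetyl-H3K18 and acetyl-H4K5 with H3 and β-actin loading controls; ECL detection.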

[4] = tested on: THP-1; assay: Cytotoxicity against human THP1 cells assessed as growth inhibition after 48 hrs by MTT assay; type: functional, cell-based; conditions: THP-1, 48 h
[5] = tested on: MIA PaCa-2; assay: Cytotoxicity against human MIAPaCa2 cells assessed as growth inhibition after 48 hrs by MTT assay; type: functional, cell-based; conditions: MIA PaCa-2, 48 h
Summary of the method: (§3)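 MTT assay, 48 h exposure; adherent lines seeded 12 h and suspension lines 4 h before compound. Media: RPMI-1640/10% FCS (THP-1, HL-60, Colo-205, Caco-2, A549), DMEM/10% FCS (A549, MIAPaCa-2, MCF-7). MTT 4 h, formazan dissolved in DMSO, absorbance 570 nm. Mean ± S.D of three experiments in triplicate; SAHA 5 µM reference.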

[6] = tested on: MOLT-4; assay: Induction of reactive oxygen species in human MOLT4 cells at 5 uM measured after 48 hrs by H2DCFDA dye-based flow cytometric analysis (reference value: 1.1%); type: functional
[7] = tested on: PC-3; assay: Cytotoxicity against human PC3 cells assessed as growth inhibition at 10 uM after 48 hrs by MTT assay; type: functional; conditions: PC-3, 48 h, read-out: GI
[8] = tested on: HL-60; assay: Induction of DNA damage in human HL60 cells by comet assay; type: functional, cell-based
Summary of the method: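 Alkaline comet assay on HL-60 cells in 0.5% low-melting agarose; lysis 2 h cold (2.5 M NaCl, 100 mM Na2EDTA, 10 mM Tris, pH 10, plus 1% Triton X-100); electrophoresis pH>13, 24 V, 300 mA, 40 min; neutralised pH 7.5, ethidium bromide stained; about 100 cells scored by image analysis, dim light.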

[9] = tested on: MCF-10A; assay: Cytotoxicity against human MCF10A cells assessed as growth inhibition after 48 hrs by MTT assay; type: ADME, cell-based
[10] = tested on: HL-60; assay: Induction of autophagy in human HL60 cells assessed as acidic vacuole formation in cytoplasm at 10 uM after 48 hrs by acridine orange dye-based fluorescent microscopic analysis; type: functional, cell-based
Summary of the method: (§4)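 Cells treated 48 h with a range of compound concentrations, SAHA 1.0 µM as positive control; acridine orange 1 µg/ml added 15 min before end at 37°C; cells washed in PBS and acidic vacuoles viewed by fluorescence microscopy.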

[11] = tested on: HL-60; assay: Induction of mitochondrial membrane potential loss in human HL60 cells assessed as intact mitochondrial membrane potential at 1 uM measured after 48 hrs by Rh123 dye-based flow cytometric analysis (reference value: 91.3%); type: functional; summary of the method: as §1
[12] = tested on: PC-3; assay: Cytotoxicity against human PC3 cells assessed as growth inhibition after 48 hrs by MTT assay; type: functional, cell-based; conditions: PC-3, 48 h
[13] = molecular target: Histone deacetylase 9 (Homo sapiens, UniProt Q9UKV0); assay: Inhibition of HDAC 9 in human HeLa nuclear extract using fluorogenic HDAC class 2A substrate measured after 60 mins by fluorometric analysis
Histone deacetylase 9, sequence (Q9UKV0 whole entry): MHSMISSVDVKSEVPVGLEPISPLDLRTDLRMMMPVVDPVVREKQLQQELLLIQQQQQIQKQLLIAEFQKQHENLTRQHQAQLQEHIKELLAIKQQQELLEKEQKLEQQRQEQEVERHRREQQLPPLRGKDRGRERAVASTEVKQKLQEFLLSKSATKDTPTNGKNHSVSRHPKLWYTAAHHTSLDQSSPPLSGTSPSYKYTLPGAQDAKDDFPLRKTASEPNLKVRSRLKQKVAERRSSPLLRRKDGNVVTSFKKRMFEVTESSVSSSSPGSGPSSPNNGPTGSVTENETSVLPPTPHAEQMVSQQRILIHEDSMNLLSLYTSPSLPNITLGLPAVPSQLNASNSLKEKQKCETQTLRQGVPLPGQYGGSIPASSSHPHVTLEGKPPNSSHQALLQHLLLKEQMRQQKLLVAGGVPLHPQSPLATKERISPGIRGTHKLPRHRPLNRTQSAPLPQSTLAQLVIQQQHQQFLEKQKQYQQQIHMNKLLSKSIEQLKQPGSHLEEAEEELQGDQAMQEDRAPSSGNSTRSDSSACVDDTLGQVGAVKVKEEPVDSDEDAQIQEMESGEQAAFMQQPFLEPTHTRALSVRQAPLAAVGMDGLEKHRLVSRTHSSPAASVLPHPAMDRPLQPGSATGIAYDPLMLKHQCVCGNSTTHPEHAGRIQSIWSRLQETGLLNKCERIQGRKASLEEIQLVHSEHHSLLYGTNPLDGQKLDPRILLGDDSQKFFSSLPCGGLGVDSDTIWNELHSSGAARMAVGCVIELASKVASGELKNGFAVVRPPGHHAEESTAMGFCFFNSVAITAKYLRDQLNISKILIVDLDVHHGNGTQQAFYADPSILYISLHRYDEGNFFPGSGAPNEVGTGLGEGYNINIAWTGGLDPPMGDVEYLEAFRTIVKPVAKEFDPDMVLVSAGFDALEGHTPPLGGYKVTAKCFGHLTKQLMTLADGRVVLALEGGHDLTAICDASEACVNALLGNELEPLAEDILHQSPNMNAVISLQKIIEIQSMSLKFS

[14] = tested on: Mus musculus; assay: Toxicity in CDF1 mouse assessed as mortality at 50 mg/kg, ip administered for 9 consecutive days measured up to 18 days; type: organism-based; conditions: in vivo, 432 h
Summary of the method: (§5)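 P388 leukemia cells were harvested from 6–7-day-old ascites grown in the peritoneum of female DBA/2 mice. Female CDF1 mice (18–23 g) received 5×10^5 cells i.p. on day 0. Next day they were randomized into groups of 7 and dosed i.p. daily for 9 consecutive days; controls got 0.2 ml normal saline. Mortality was followed to day 18, with median survival time and %T/C calculated.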

[15] = molecular target: Histone deacetylase 11 (Homo sapiens, UniProt Q96DB2); assay: Inhibition of HDAC 11 in human HeLa nuclear extract using fluorogenic HDAC class 2A substrate measured after 60 mins by fluorometric analysis
Histone deacetylase 11, sequence (Q96DB2 whole entry): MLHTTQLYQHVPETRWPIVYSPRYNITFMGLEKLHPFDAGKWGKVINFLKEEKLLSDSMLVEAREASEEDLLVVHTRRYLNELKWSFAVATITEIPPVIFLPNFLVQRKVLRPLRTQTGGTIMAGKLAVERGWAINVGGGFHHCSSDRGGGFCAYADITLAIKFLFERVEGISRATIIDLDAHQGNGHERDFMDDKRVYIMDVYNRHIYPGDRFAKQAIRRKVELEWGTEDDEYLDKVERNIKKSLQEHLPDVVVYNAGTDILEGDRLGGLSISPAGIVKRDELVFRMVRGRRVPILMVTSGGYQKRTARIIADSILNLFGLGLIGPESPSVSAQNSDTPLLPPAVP

[16] = tested on: Caco-2; assay: Cytotoxicity against human Caco2 cells assessed as growth inhibition at 10 uM after 48 hrs by MTT assay; type: functional; conditions: Caco-2, 48 h, read-out: GI; summary of the method: as §3
[17] = tested on: A549; assay: Cytotoxicity against human A549 cells assessed as growth inhibition after 48 hrs by MTT assay; type: functional, cell-based; conditions: A549, 48 h
[18] = tested on: MOLT-4; assay: Induction of autophagy in human MOLT4 cells assessed as acidic vacuole formation in cytoplasm at 10 uM after 48 hrs by acridine orange dye-based fluorescent microscopic analysis; type: functional, cell-based; summary of the method: as §4
[19] = tested on: HL-60; assay: Induction of mitochondrial membrane potential loss in human HL60 cells at 5 uM measured after 48 hrs by Rh123 dye-based flow cytometric analysis (reference value: 5.6%); type: functional; summary of the method: as §1
[20] = molecular target: Histone deacetylase 2 (Homo sapiens, UniProt Q92769); assay: Inhibition of HDAC 2 in human HeLa nuclear extract using HDAC substrate-3 measured after 60 mins by fluorometric analysis
Histone deacetylase 2, sequence (Q92769 whole entry): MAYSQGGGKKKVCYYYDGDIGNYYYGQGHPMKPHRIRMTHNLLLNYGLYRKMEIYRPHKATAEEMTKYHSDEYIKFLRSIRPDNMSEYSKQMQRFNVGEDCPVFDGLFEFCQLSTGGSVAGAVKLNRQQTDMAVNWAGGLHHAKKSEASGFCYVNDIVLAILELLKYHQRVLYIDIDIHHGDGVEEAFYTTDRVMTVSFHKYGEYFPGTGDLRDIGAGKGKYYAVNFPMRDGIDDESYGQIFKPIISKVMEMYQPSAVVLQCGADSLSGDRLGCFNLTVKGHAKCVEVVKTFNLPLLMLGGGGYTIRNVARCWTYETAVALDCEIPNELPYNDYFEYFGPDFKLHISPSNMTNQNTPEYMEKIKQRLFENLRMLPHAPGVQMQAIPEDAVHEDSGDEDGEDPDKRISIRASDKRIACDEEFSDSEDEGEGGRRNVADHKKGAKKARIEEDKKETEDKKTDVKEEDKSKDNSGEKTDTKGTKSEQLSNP

[21] = species: Homo sapiens; assay: Inhibition of HDAC in human HL60 cells assessed as increase in acetylated H4K5 levels after 48 hrs by Western blot analysis; type: cell-based; summary of the method: as §2
[22] = tested on: HL-60; assay: Induction of mitochondrial membrane potential loss in human HL60 cells at 10 uM measured after 48 hrs by Rh123 dye-based flow cytometric analysis (reference value: 5.6%); type: functional; summary of the method: as §1
[23] = tested on: P388; assay: Antitumor activity against mouse P388 cells implanted in CDF1 mouse assessed as increase in median survival time at 50 mg/kg, ip administered for 9 consecutive days; type: functional; summary of the method: as §5
[24] = tested on: HL-60; assay: Induction of reactive oxygen species in human HL60 cells at 5 uM measured after 48 hrs by H2DCFDA dye-based flow cytometric analysis (reference value: 0.4%); type: functional
[25] = Inhibition of HDAC in human HeLa nuclear extract using Boc-Lys(Ac)-AMC as substrate measured after 30 mins by fluorometric analysis
[26] = tested on: HL-60; assay: Cytotoxicity against human HL60 cells assessed as growth inhibition after 48 hrs by MTT assay; type: functional, cell-based; conditions: HL-60, 48 h
[27] = species: Homo sapiens; assay: Inhibition of HDAC in human HL60 cells assessed as increase in acetylated H3K18 levels after 48 hrs by Western blot analysis; type: cell-based; summary of the method: as §2

With `O=C(CCCCCCC(=O)Nc1ccccc1CN1CC[C@H](O)C1)NO` the Activity [1] was 89%, the Activity [2] was “Active” and the inhibition [3] was “Dose-dependent effect”. It also gave an IC50 [4] of 1300 nM, an IC50 [5] of 1000 nM and an Activity [6] of 1.9%. For the same compound, the inhibition of growth at 10 µM [7] was 29%, the Activity [8] was “Dose-dependent effect” and the IC50 [9] was 37000 nM. The Activity [10] was “Active”, the Activity [11] was 90.4% and the IC50 [12] was 19000 nM. The IC50 [13] was greater than 10000 nM, the Activity [14] was “Non-Toxic” and the IC50 [15] was greater than 10000 nM. The inhibition of growth at 10 µM [16] was 58%, the IC50 [17] was 7000 nM and the Activity [18] was “Active”. The Activity [19] was 12.1%, the IC50 [20] was 268 nM and the inhibition [21] was “Dose-dependent effect”. For the same compound, the Activity [22] was 32%, the T/C [23] was 92.47% and the Activity [24] was 0%. For the same compound, the IC50 [25] was 370 nM, the IC50 [26] was 1000 nM and the inhibition [27] was “Dose-dependent effect”.
